Reference: ChEMBL document CHEMBL1125291, “New 8-(trifluoromethyl)-substituted quinolones. The benefits of the 8-fluoro group with reduced phototoxic risk” (1992)
In brackets after ≈: the same amount, converted by molar mass.

Key:
Mus musculus [1] = organism: Mus musculus; assay: Days of the first positive reaction in […] mice.; type: functional
Outline: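 Phototoxic skin reaction test in depilated female CD-1 mice. A single oral dose (gavage) or subcutaneous dose was given, followed 1 h later by 3 h of UVA exposure (320–400 nm). The regimen was repeated for up to 4 consecutive days, with initial doses of 30, 100 and 300 mg/kg. PTD50 was derived by the probit method. The first day of positive reaction and the no-effect dose were taken from the raw data.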

Mus musculus [2] = organism: Mus musculus; assay: Number of mice which show positive phototoxic reaction in 5 mice; type: functional
Escherichia coli [3] = assay: In vivo efficacy in mouse protection test in Escherichia coli Vogel administered by subcutaneous injection.; type: functional; conditions: Escherichia coli, sc; read-out: PD50
Outline: (§1)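 Acute lethal systemic infections in female Charles River CD-1 mice. A single dose was given at challenge, orally by gavage or by subcutaneous injection. PD50 (median protective dose, mg/kg) was determined.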

Escherichia coli [4] = assay: In vivo efficacy in mouse protection test in Escherichia coli Vogel dose administered orally by gavage.; type: functional; conditions: Escherichia coli, po; read-out: PD50; outline: as §1
Escherichia coli [5] = assay: Minimum inhibitory concentration (MIC) against gram negative bacteria Escherichia coli H-560.; type: functional; conditions: Escherichia coli; read-out: MIC
Outline: (§2)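 MICs were determined by standard broth microtitration against 11 Gram-positive and Gram-negative organisms, in µg/mL. Values come from duplicate or triplicate experiments and are accurate to ±50%.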

Escherichia coli [6] = assay: Minimum inhibitory concentration (MIC) against gram negative bacteria Escherichia coli Vogel.; type: functional; conditions: Escherichia coli; read-out: MIC; outline: as §2
Enterobacter cloacae = assay: Minimum inhibitory concentration (MIC) against gram negative bacteria Enterobacter cloacae MA-2646.; type: functional
Klebsiella pneumoniae = assay: Minimum inhibitory concentration (MIC) against gram negative bacteria Klebsiella pneumoniae MGH-2.; type: functional; conditions: Klebsiella pneumoniae; read-out: MIC; outline: as §2
Mus musculus [7] = organism: Mus musculus; assay: Dose required to induce phototoxic reaction in 50% of mice by probit method at different dosage forms.; type: functional
Mus musculus [8] = organism: Mus musculus; assay: Dose which has no effect to induce phototoxic reaction in 50% of mice by probit method.; type: functional
Mus musculus [9] = assay: Maximum tolerance dose was measured for phototoxic skin reaction by po administration; type: functional
[10] = Minimum inhibitory concentration (MIC) against gram negative bacteria Prot. rettgeri M-1771.; type: functional, Providencia rettgeri; conditions: Providencia rettgeri; read-out: MIC; outline: as §2
Pseudomonas aeruginosa [11] = assay: In vivo efficacy (s.c.) against Pseudomonas aeruginosa in mouse protection test; type: functional; conditions: Pseudomonas aeruginosa, sc; read-out: PD50; outline: as §1
Pseudomonas aeruginosa [12] = assay: In vivo efficacy (orally) against Pseudomonas aeruginosa in mouse protection test; type: functional; conditions: Pseudomonas aeruginosa, po; read-out: PD50; outline: as §1
Pseudomonas aeruginosa [13] = assay: Minimum inhibitory concentration (MIC) against gram negative bacteria Pseudomonas aeruginosa UI-18.; type: functional; conditions: Pseudomonas aeruginosa; read-out: MIC; outline: as §2
Streptococcus pyogenes [14] = assay: In vivo efficacy (s.c.) against Streptococcus pyogenes C-203 in mouse protection test; type: functional; conditions: Streptococcus pyogenes, sc; read-out: PD50; outline: as §1
Streptococcus pyogenes [15] = assay: In vivo efficacy (orally) against Streptococcus pyogenes C-203 in mouse protection test; type: functional; conditions: Streptococcus pyogenes, po; read-out: PD50; outline: as §1
Staphylococcus aureus [16] = assay: Minimum inhibitory concentration (MIC) against gram positive bacteria Staphylococcus aureus H-228.; type: functional; conditions: Staphylococcus aureus; read-out: MIC; outline: as §2
Staphylococcus aureus [17] = assay: Minimum inhibitory concentration (MIC) against gram positive bacteria Staphylococcus aureus UC-76.; type: functional; conditions: Staphylococcus aureus; read-out: MIC; outline: as §2
Enterococcus faecalis = assay: Minimum inhibitory concentration (MIC) against gram positive bacteria Streptococcus faecalis MGH-2.; type: functional; conditions: Enterococcus faecalis; read-out: MIC; outline: as §2
Streptococcus pneumoniae [18] = assay: Minimum inhibitory concentration (MIC) against gram positive bacteria Streptococcus pneumoniae SV-1.; type: functional; conditions: Streptococcus pneumoniae; read-out: MIC; outline: as §2
Streptococcus pneumoniae [19] = assay: In vivo efficacy (s.c.) against Streptococcus pneumoniae SV-1 in mouse protection test; type: functional; conditions: Streptococcus pneumoniae, sc; read-out: PD50; outline: as §1
Streptococcus pneumoniae [20] = assay: In vivo efficacy (orally) against Streptococcus pneumoniae SV-1 in mouse protection test; type: functional; conditions: Streptococcus pneumoniae, po; read-out: PD50; outline: as §1
Streptococcus pyogenes [21] = assay: Minimum inhibitory concentration (MIC) against gram positive bacteria Streptococcus pyogenes C-203.; type: functional; conditions: Streptococcus pyogenes; read-out: MIC; outline: as §2

SMILES | Day of first positve reaction (Mus musculus [1]) | No. of pos rxns (Mus musculus [2]) | ED50 (Escherichia coli [3]) | ED50 (Escherichia coli [4]) | MIC (Escherichia coli [5]) | MIC (Escherichia coli [6]) | MIC (Enterobacter cloacae) | MIC (Klebsiella pneumoniae) | PTD50 (Mus musculus [7]) | No effect dose (Mus musculus [8]) | MTD (Mus musculus [9]) | MIC [10] | MIC (Pseudomonas aeruginosa [13]) | ED50 (Streptococcus pyogenes [14]) | ED50 (Streptococcus pyogenes [15]) | MIC (Staphylococcus aureus [16]) | MIC (Staphylococcus aureus [17]) | MIC (Enterococcus faecalis) | MIC (Streptococcus pneumoniae [18]) | MIC (Streptococcus pyogenes [21]) | other results
CCNCC1CCN(c2c(F)cc3c(=O)c(C(=O)O)cn(C4CC4)c3c2F)C1 (configuration not stated) [PD-117558] | 1 | 5 | 1 mg/kg | 4.2 mg/kg | 0.013 µg/mL (≈ 0.0332 µM) | 0.05 µg/mL (≈ 0.128 µM) | 0.1 µg/mL (≈ 0.255 µM) | 0.2 µg/mL (≈ 0.511 µM) | <30 mg/kg | 30 mg/kg | 30 mg/kg | 0.4 µg/mL (≈ 1.02 µM) | 0.4 µg/mL (≈ 1.02 µM) | 0.5 mg/kg | 1.8 mg/kg | 0.05 µg/mL (≈ 0.128 µM) | 0.006 µg/mL (≈ 0.0153 µM) | 0.025 µg/mL (≈ 0.0639 µM) | 0.025 µg/mL (≈ 0.0639 µM) | – | ED50 (Pseudomonas aeruginosa [11]): 40 mg/kg; ED50 (Pseudomonas aeruginosa [12]): 59 mg/kg; ED50 (Streptococcus pneumoniae [19]): 1.9 mg/kg; ED50 (Streptococcus pneumoniae [20]): 3.3 mg/kg
NC1CCN(c2c(F)cc3c(=O)c(C(=O)O)cn(C4CC4)c3c2C(F)(F)F)C1 (configuration not stated) | 0 | 0 | 1.4 mg/kg | 2.9 mg/kg | 0.025 µg/mL (≈ 0.0626 µM) | 0.05 µg/mL (≈ 0.125 µM) | 0.05 µg/mL (≈ 0.125 µM) | 0.2 µg/mL (≈ 0.501 µM) | >300 mg/kg | 300 mg/kg | 300 mg/kg | 0.4 µg/mL (≈ 1 µM) | 1.6 µg/mL (≈ 4.01 µM) | 26 mg/kg | 32 mg/kg | 0.1 µg/mL (≈ 0.25 µM) | 0.05 µg/mL (≈ 0.125 µM) | 0.4 µg/mL (≈ 1 µM) | 0.4 µg/mL (≈ 1 µM) | 0.4 µg/mL (≈ 1 µM) | ED50 (Pseudomonas aeruginosa [11]): 23 mg/kg; ED50 (Pseudomonas aeruginosa [12]): 53 mg/kg; ED50 (Streptococcus pneumoniae [19]): 26 mg/kg; ED50 (Streptococcus pneumoniae [20]): 25 mg/kg
C[C@@H]1CN(c2c(F)cc3c(=O)c(C(=O)O)cn(C4CC4)c3c2C(F)(F)F)CCN1 | 0 | 0 | 1.4 mg/kg | 1.6 mg/kg | 0.05 µg/mL (≈ 0.121 µM) | 0.1 µg/mL (≈ 0.242 µM) | 0.2 µg/mL (≈ 0.484 µM) | 0.4 µg/mL (≈ 0.968 µM) | >100 mg/kg | 100 mg/kg | 100 mg/kg | 0.8 µg/mL (≈ 1.94 µM) | 3.1 µg/mL (≈ 7.5 µM) | 21 mg/kg | 23 mg/kg | 0.4 µg/mL (≈ 0.968 µM) | 0.2 µg/mL (≈ 0.484 µM) | 0.8 µg/mL (≈ 1.94 µM) | 0.8 µg/mL (≈ 1.94 µM) | 0.8 µg/mL (≈ 1.94 µM) | –
C[C@@H]1CN(c2c(F)cc3c(=O)c(C(=O)O)cn(C4CC4)c3c2F)CCN1 | 4 | 1 | 0.2 mg/kg | 0.7 mg/kg | 0.1 µg/mL (≈ 0.275 µM) | 0.025 µg/mL (≈ 0.0688 µM) | 0.025 µg/mL (≈ 0.0688 µM) | 0.025 µg/mL (≈ 0.0688 µM) | 43 mg/kg | <30 mg/kg | 30 mg/kg | 0.1 µg/mL (≈ 0.275 µM) | 0.4 µg/mL (≈ 1.1 µM) | 7.2 mg/kg | 14 mg/kg | 0.2 µg/mL (≈ 0.55 µM) | 0.1 µg/mL (≈ 0.275 µM) | 0.4 µg/mL (≈ 1.1 µM) | 0.4 µg/mL (≈ 1.1 µM) | 0.2 µg/mL (≈ 0.55 µM) | –
C[C@@H]1CN(c2cc3c(cc2F)c(=O)c(C(=O)O)cn3C2CC2)CCN1 | 0 | 1 | 0.4 mg/kg | 1.2 mg/kg | 0.025 µg/mL (≈ 0.0724 µM) | 0.025 µg/mL (≈ 0.0724 µM) | 0.025 µg/mL (≈ 0.0724 µM) | 0.05 µg/mL (≈ 0.145 µM) | >100 mg/kg | 100 mg/kg | 100 mg/kg | 0.1 µg/mL (≈ 0.29 µM) | 0.4 µg/mL (≈ 1.16 µM) | 12 mg/kg | 39 mg/kg | 0.4 µg/mL (≈ 1.16 µM) | 0.1 µg/mL (≈ 0.29 µM) | 0.4 µg/mL (≈ 1.16 µM) | 0.2 µg/mL (≈ 0.579 µM) | 0.2 µg/mL (≈ 0.579 µM) | –
CC1(CN)CCN(c2c(F)cc3c(=O)c(C(=O)O)cn(C4CC4)c3c2C(F)(F)F)C1 (configuration not stated) | 0 | 0 | 3.1 mg/kg | 8.5 mg/kg | 0.1 µg/mL (≈ 0.234 µM) | 0.2 µg/mL (≈ 0.468 µM) | 0.2 µg/mL (≈ 0.468 µM) | 0.4 µg/mL (≈ 0.936 µM) | >100 mg/kg | 100 mg/kg | 100 mg/kg | 0.8 µg/mL (≈ 1.87 µM) | 3.1 µg/mL (≈ 7.25 µM) | – | – | 0.05 µg/mL (≈ 0.117 µM) | 0.013 µg/mL (≈ 0.0304 µM) | 0.2 µg/mL (≈ 0.468 µM) | 0.05 µg/mL (≈ 0.117 µM) | 0.05 µg/mL (≈ 0.117 µM) | ED50 (Streptococcus pneumoniae [19]): 0.4 mg/kg; ED50 (Streptococcus pneumoniae [20]): 1.1 mg/kg
